# KCNQ1 pot: potentiators or activators of KCNQ1 channel, primary screen, cell-based, thallium flux, high-throughput | CHO-K1 KCNQ1, thallium flux FluxOR fluorescence; hits give high values | 310,000 tested, 0.35% active | B-score at 10 µM | Potassium voltage-gated channel subfamily KQT member 1 (Homo sapiens), P51787 | AID 2648, 2010;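 active = fluorescence ratio B-score, a plate-corrected score, at least three library SD, with initial intensity B-score within 5 SD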
#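 Schedule – 37 °C overnight plating, 90-min dark dye load, 20-min compound pretreatment · System – stable KCNQ1 CHO-K1 line · Probe or stimulus – thallium- and potassium-containing depolarizing buffer · Measured by – kinetic FluxOR fluorescence, 10 s baseline plus 110 s post-stimulus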
# KCNK9 block: KCNK9 potassium channel inhibitors, primary screen, HEK293 cells, thallium flux; Potassium channel subfamily K member 9 (Homo sapiens), Q9NPC2; FluxOR thallium flux fluorescence; hits give low values; B-score at 10 µM; 310,000 tested, 1.2% active; AID 488922, 2010;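 active = ratio B-score over 3 SD below the library mean, with starting fluorescence within 5 SD of its mean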;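 note: negative B-score means less thallium flux so channel inhibition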
# KCNQ1 block: inhibitors of human KCNQ1 channel, primary screen, cell-based, thallium flux, high-throughput; Potassium voltage-gated channel subfamily KQT member 1 (Homo sapiens), P51787; CHO-K1 KCNQ1, FluxOR thallium flux fluorescence; hits give high values; B-score at 10 µM; 310,000 tested, 1.3% active; AID 2642, 2010;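 active = compounds whose thallium flux B-score, printed positive for inhibition, exceeds three library SD while starting fluorescence stays within three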;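 note: channel opened by potassium depolarization with thallium stimulus after 20 min compound exposure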
# KCNK3 block: human KCNK3 channel inhibitors, primary screen, CHO cells, FluxOR thallium flux, B-score. Potassium channel subfamily K member 3 (Homo sapiens), O14649. FluxOR fluorescence; hits give low values. B-score at 10 µM. 340,000 tested, 0.84% active. AID 602410, 2012;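 active = B-score under library mean minus 4 SD, starting fluorescence ratio at most library mean plus 5 SD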;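 note: more negative B-score means stronger inhibition of thallium flux through KCNK3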
# Kir21 block: inhibitors of mouse Kir2.1 inward-rectifier potassium channel | Inward rectifier potassium channel 2 (Mus musculus), P35561 | 310,000 tested, 0.85% active | B-score at 10 µM | AID 1672, 2009 | HEK293-Kir2.1, FluxOR thallium flux fluorescence; hits give low values;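 active = fluorescence ratio B-score at or below minus 3 SD of library scores, with starting-brightness B-score within 2 SD, cut at about -4.2 in these data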;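 note: channel flux triggered by added potassium and thallium sulfate stimulus; B-score of peak minus minimum fluorescence over baseline after thallium stimulus; more negative B-score means stronger Kir2.1 block with less thallium influx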
# hERG rescue: hERG rescue from dofetilide block, primary screen, cell-based, CHO-hERG, FluxOR thallium flux, dofetilide IC70. Voltage-gated inwardly rectifying potassium channel KCNH2 (Homo sapiens), Q12809. dofetilide IC70 present. activation (rescue from dofetilide block), less the hit threshold, % at 10 µM. 310,000 tested, 0.51% active;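 active = activation above the mean of controls blocked by dofetilide plus 5 SD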;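 note: thallium influx through hERG after potassium depolarization seen as dye fluorescence rise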
# KCNQ1 block val: KCNQ1 potassium channel inhibitors, confirmation, cell-based, Tl flux, duplicate; shares compounds with KCNQ1 block; KCNQ1 cell line, FluxOR thallium flux fluorescence; inhibition, % at 10 µM; 1,600 tested, 93% active; AID 588353, 2011;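 active = primary screen active, with duplicate mean exceeding buffer control mean plus 3 SD of buffer wells, cut at about 28% in these data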;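 note: 0% = buffer control ratio and 100% = XE991 inhibitor control ratio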
# CHO Tl flux: thallium flux effects in parental CHO cells, counter-screen for KCNQ1 inhibitor project, cell-based, Tl flux. shares compounds with KCNQ1 block. parental CHO-K1, FluxOR thallium flux fluorescence ratio; hits give low values; zero means no signal rise above baseline. fluorescence ratio (Tl flux) at 10 µM. 1,600 tested, 21% active. AID 588366, 2011;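 active = mean of duplicate thallium-flux fluorescence ratios in parental host cells more than 5 SD below the buffer control mean, cut at about 0.38 in these data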;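 note: ratio is peak minus minimum fluorescence divided by baseline fluorescence; actives read low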
# KCNQ1 ephys val: KCNQ1 channel inhibitors, confirmation, orthogonal assay, cell-based, automated electrophysiology. shares compounds with KCNQ1 block. KCNQ1-CHO cells, automated patch clamp current. calls only at 10 µM. 490 tested, 20% active. AID 624120, 2012;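 active = KCNQ1 current drop exceeding 3 SD of negative control wells, seen in both duplicate runs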;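 note: steady state current during a 2 s step from -80 to +40 mV; negative values mean current inhibition and positive values mean potentiation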
# KCNQ2 spec: KCNQ2 channel inhibition, selectivity assay for KCNQ1 inhibitor project, cell-based; shares compounds with KCNQ1 block; KCNQ2 cells, FluxOR thallium flux fluorescence; inhibition, % at 10 µM; 1,600 tested, 71% active; AID 651746, 2012;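 active = mean percent inhibition of the KCNQ2 thallium signal more than 5 SD above the buffer-only control wells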;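 note: KCNQ2 expressed in CHO cells; 0% = buffer control wells and 100% = XE-991 inhibitor control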
# Target sequence (O88943 whole entry, looked up): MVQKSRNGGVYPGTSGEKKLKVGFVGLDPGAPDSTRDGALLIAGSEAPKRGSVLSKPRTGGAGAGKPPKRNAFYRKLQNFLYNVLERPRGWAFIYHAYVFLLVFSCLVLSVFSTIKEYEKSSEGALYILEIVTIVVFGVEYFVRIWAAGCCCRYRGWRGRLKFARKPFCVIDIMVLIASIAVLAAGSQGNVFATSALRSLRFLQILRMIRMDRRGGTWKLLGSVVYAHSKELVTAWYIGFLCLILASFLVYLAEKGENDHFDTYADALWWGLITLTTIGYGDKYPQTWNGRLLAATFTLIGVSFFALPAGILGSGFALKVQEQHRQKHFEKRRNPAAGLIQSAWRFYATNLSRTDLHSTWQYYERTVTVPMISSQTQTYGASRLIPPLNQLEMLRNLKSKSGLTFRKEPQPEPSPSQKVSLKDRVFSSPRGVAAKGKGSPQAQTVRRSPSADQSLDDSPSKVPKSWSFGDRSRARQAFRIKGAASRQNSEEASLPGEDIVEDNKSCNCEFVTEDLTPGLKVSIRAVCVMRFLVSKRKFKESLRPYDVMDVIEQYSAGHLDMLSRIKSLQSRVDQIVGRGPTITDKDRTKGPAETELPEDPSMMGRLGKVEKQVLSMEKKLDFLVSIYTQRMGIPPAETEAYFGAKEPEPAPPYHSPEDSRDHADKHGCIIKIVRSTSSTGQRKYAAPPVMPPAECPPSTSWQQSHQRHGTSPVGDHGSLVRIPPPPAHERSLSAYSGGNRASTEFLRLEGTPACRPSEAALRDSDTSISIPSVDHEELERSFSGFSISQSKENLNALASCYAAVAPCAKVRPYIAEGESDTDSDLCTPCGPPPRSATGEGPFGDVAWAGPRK
# KCNQ1-KCNE1 inh: KCNQ1/KCNE1 channel inhibition, selectivity assay for KCNQ1 inhibitor project, CHO-K1 cells, thallium flux, FluxOR. shares compounds with KCNQ1 block. FluxOR thallium flux fluorescence. inhibition, % at 10 µM. 1,600 tested, 77% active. AID 652147, 2013;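 active = mean percent inhibition of duplicate wells above the buffer-only control mean plus 3 SD of those controls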;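 note: 0% = buffer only wells and 100% = XE-991 inhibitor control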
# KCNK9 inh conf: KCNK9 potassium channel inhibitors, confirmation, HEK293 cells, thallium flux, duplicate; shares compounds with KCNK9 block; FluxOR thallium flux fluorescence; inhibition, % at 10 µM; 4,900 tested, 43% active; AID 492992, 2010;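 active = thallium signal inhibited by more than 5 SD of the compound-free buffer control wells, on both duplicate plates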;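 note: 0% = assay buffer control wells without compound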
# Kir2-1 spec: mouse Kir2.1 channel inhibition, confirmation, selectivity assay for KCNK9 modulator project, cell-based, HEK293, thallium flux; Kir2.1 cells, FluxOR thallium flux fluorescence; inhibition, % at 10 µM; shares compounds with KCNK9 block; AID 492993, 2010; 4,900 tested, 4% active;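 active = thallium signal drop more than 5 SD beyond the mean of the no-compound control wells, seen in both duplicate plates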;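 note: signal is fluorescence rise after thallium addition divided by baseline fluorescence; plate controls were assay buffer only for no effect and full block by chlorpromazine control for full effect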
# KCNK9 uninduced: thallium flux in non-induced HEK293 cells, confirmation, counter-screen for KCNK9 inhibitor project, cell-based, second counter screen, non-induced KCNK9-HEK293; shares compounds with KCNK9 block; FluxOR thallium flux; inhibition, % at 10 µM; 4,900 tested, 40% active;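 active = thallium signal drop beyond 5 SD of the untreated control mean, on both duplicate plates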;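 note: plate controls were buffer only IC0 wells for no effect and SID17386958 at its maximal inhibitory level for full effect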
# * = called active by the depositor; i = inactive; x = no result shown; + = active, no number. Sampled rows, rich in hits. Any-hit rate of the full collection: about 3.7%.
SMILES,KCNQ1 pot,KCNK9 block,KCNQ1 block,KCNK3 block,Kir21 block,hERG rescue,KCNQ1 block val,CHO Tl flux,KCNQ2 spec,KCNQ1-KCNE1 inh,KCNK9 inh conf,Kir2-1 spec,KCNK9 uninduced,others
O=C(Nc1nccs1)[C@@H]1CC=C[C@@H]2CCN(Cc3ccccc3)C(=O)[C@@H]21,i,i,i,i,0.53,-3.8,x,x,x,x,x,x,x,
CN(C(=O)CSc1nc(-c2ccc(C(C)(C)C)cc2)c(C#N)c(=O)[nH]1)C1CCCCC1,i,i,7*,i,1.04,-14.6,54.5*,0.416,79.3%*,i,i,i,29.0%*,
Cc1ccc(NC(=O)c2ccc(OC(=O)COc3ccc(Cl)cc3C)cc2)cc1,i,i,i,i,0.54,-3.7,x,x,x,x,x,x,x,
COc1ccc(OC)c(N(CC(=O)N2CCN(c3cc(Cl)ccc3C)CC2)S(C)(=O)=O)c1,i,i,i,i,0.18,-6.8,x,x,x,x,x,x,x,
COc1cc2ccccc2cc1C(=O)Nc1ccccc1N1CCCC1,i,-8.99*,20*,i,-0.48,-14.0,99.0*,0.456,81.7%*,110.0%*,35.0%*,i,34.0%*,KCNQ1 ephys val=i
COc1cc(C(=O)NC(=S)Nc2ccccc2N2CCCC2)cc(OC)c1OC,i,i,i,i,-0.27,-11.2,x,x,x,x,i,i,i,
Cc1cccc(N(CC(=O)NC2CC3CCC2C3)S(=O)(=O)c2ccccc2)c1 (stereo unspecified),i,i,6*,i,-0.33,-7.3,49.5*,0.427,79.3%*,61.0%*,i,i,i,
Cc1ccc(NC(=O)CN2C(=O)S/C(=C/c3ccc(-c4cc(C(=O)O)ccc4C)o3)C2=O)cc1C,i,i,i,i,-1.19,-1.6,x,x,x,x,x,x,x,
CC(=O)c1ccc2c(c1)C1C=CCC1C(c1cc3c(cc1Br)OCO3)N2 (stereo unspecified),i,-8.66*,8*,i,-1.1,-21.7,139.5*,0.418,99.3%*,145.0%*,50.0%*,i,37.0%*,KCNQ1 ephys val=i
Clc1ccccc1CSc1cc2c(nn1)-c1ccccc1CC2,i,-11.1*,9*,i,0,-15.2,81.5*,0.403,97.3%*,128.0%*,46.0%*,i,43.0%*,
COc1cccc(CN2CCN(C(=O)c3cc(-c4ccccn4)nc4ccc(Cl)cc34)CC2)c1,i,i,i,i,-1.52,-30.3,x,x,x,x,i,i,i,
O=C(CSc1nnc(CNC(=O)c2cccs2)o1)Nc1ccc(F)cc1F,i,i,i,i,0.22,-9.1,x,x,x,x,x,x,x,
CCn1c(=O)n(CC)c2cc(N3CCCC3)c(NC(=O)c3cc(Br)ccc3OC)cc21,i,-17.6*,9*,x,1.59,-26.7,161.5*,0.327*,122.7%*,+,72.0%*,i,i,
Cc1cc(Cl)ccc1NC(=S)NCCc1ccc(Cl)cc1,i,i,14*,i,-3.76,-5.5,69.5*,0.472,78.7%*,103.0%*,x,x,x,
CC(Cc1cccs1)NC(=S)Nc1ccc(Cl)cc1 (stereo unspecified),i,-10.4*,8*,i,-4.21*,-21.4,50.0*,0.49,67.3%*,65.5%*,37.5%*,i,i,
Cc1ccc(S(=O)(=O)NCc2csc(-c3cccs3)n2)cc1,i,i,i,i,-1.43,-5.8,x,x,x,x,x,x,x,
Cc1ccc(SCCNC(=S)Nc2ccc(C)c(C)c2)cc1,i,i,8*,i,-0.5,-17.1,100.0*,0.447,i,98.0%*,i,i,i,KCNQ1 ephys val=i
COc1ccccc1C(=O)Nc1ccccc1N1CCCCC1,i,i,i,i,-1.27,-14.2,x,x,x,x,x,x,x,
Cc1ccc(COc2ccsc2-c2n[nH]c(=S)n2C)cc1,i,i,i,i,-0.03,-14.7,x,x,x,x,x,x,x,
CC(C)c1ccc(NC(=O)c2sccc2-n2cccc2)cc1,i,-11.5*,6*,i,0.79,-4.4,128.5*,0.396,114.3%*,178.5%*,46.5%*,i,43.5%*,KCNQ1 ephys val=+
Cc1ccc(S(=O)(=O)N2CCOCC2)cc1NC(=O)CNCC1CCCCC1,i,i,i,i,-0.64,-8.5,x,x,x,x,x,x,x,
O=C(C/C=N/OCc1ccc(F)cc1Cl)c1cnc(-c2ccccc2)s1,i,i,i,i,-0.43,-6.8,x,x,x,x,i,i,i,
COc1ccc(NC(=O)CN2CCN(C3c4ccccc4-c4ccccc43)CC2)c(OC)c1,i,-17.4*,8*,i,-0.51,-11.2,60.0*,0.419,78.7%*,98.5%*,38.5%*,i,34.5%*,
